Data taken from ChEMBL document CHEMBL1123589, “Phenylpiperazine-based radiopharmaceuticals for brain imaging. 3. Synthesis and evaluation of radioiodinated 1-alkyl-4-phenylpiperazines” (J Med Chem, 1987).

Assays:
Settings in all cases: in vivo
Rattus norvegicus [1] = assay: The biodistribution of the [125I]-labeled compound in rats after intravenous injection was evaluated in heart at 4.00 hrs (ID.kg/g); type: ADME, organism-based
In short: (§1)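 Male Sprague-Dawley rats (250–300 g) under ether anesthesia received 10–15 μCi of NCA radioiodinated (125I) tracer iv in 0.1 mL saline. Groups of 3 were killed at 0.25, 1 and 4 h. Blood and tissues were excised, weighed and counted in a γ-well scintillation counter. Values are % injected dose × body mass (kg) per g tissue, given as mean with range.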

Rattus norvegicus [2] = assay: The biodistribution of the [125I]-labeled compound in rats after intravenous injection was evaluated in kidney at 0.25 hr; value ranges from 0.49-0.61 (ID.kg/g); type: ADME, organism-based; in short: as §1
Rattus norvegicus [3] = assay: The biodistribution of the [125I]-labeled compound in rats after intravenous injection was evaluated in blood at 1.00 hrs (ID.kg/g); type: ADME, organism-based
In short: (§2)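 Male Sprague-Dawley rats (250–300 g) under ether anesthesia were given an iv injection of no-carrier-added 125I-labelled agent (10–15 μCi in 0.1 mL saline). The agent was iodinated with chloramine-T in acetate buffer and purified by C-18 HPLC. Groups of N = 3 were killed at 0.25, 1 and 4 h. Blood and tissues were weighed and γ-counted. Values are % ID·kg/g, mean (range).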

Rattus norvegicus [4] = assay: The biodistribution of the [125I]-labeled compound in rats after intravenous injection was evaluated in fat at 1.00 hrs (ID.kg/g); type: ADME, organism-based, Adipose tissue; in short: as §2
Rattus norvegicus [5] = assay: The biodistribution of the [125I]-labeled compound in rats after intravenous injection was evaluated in blood at 4.00 hrs (ID.kg/g); type: ADME, organism-based; in short: as §2
Rattus norvegicus [6] = assay: The biodistribution of the [125I]-labeled compound in rats after intravenous injection was evaluated in liver at 0.25 hr; value ranges from 0.32-0.39 (ID.kg/g); type: ADME, organism-based; in short: as §1
Rattus norvegicus [7] = assay: The biodistribution of the [125I]-labeled compound in rats after intravenous injection was evaluated in adrenal at 4.00 hrs; value ranges from 0.39-0.45 (ID.kg/g); type: ADME, organism-based; in short: as §1
Rattus norvegicus [8] = assay: The biodistribution of the [125I]-labeled compound in rats after intravenous injection was evaluated in blood at 0.25 hrs (ID.kg/g); type: ADME, organism-based; in short: as §2
Rattus norvegicus [9] = assay: The biodistribution of the [125I]-labeled compound in rats after intravenous injection was evaluated in lung at 1.00 hrs; value ranges from 0.86-0.96 (ID.kg/g); type: ADME, organism-based; in short: as §1
Rattus norvegicus [10] = assay: The biodistribution of the [125I]-labeled compound in rats after intravenous injection was evaluated in heart at 1.00 hrs; value ranges from 0.16-0.21 (ID.kg/g); type: ADME, organism-based; in short: as §1
Rattus norvegicus [11] = assay: The biodistribution of the [125I]-labeled compound in rats after intravenous injection was evaluated in heart at 0.25 hrs; value ranges from 0.23-0.28 (ID.kg/g); type: ADME, organism-based; in short: as §1
Rattus norvegicus [12] = assay: The biodistribution of the [125I]-labeled compound in rats after intravenous injection was evaluated in liver at 1.00 hrs; value ranges from 0.30-0.36 (ID.kg/g); type: ADME, organism-based; in short: as §1
Rattus norvegicus [13] = assay: The biodistribution of the [125I]-labeled compound in rats after intravenous injection was evaluated in kidney at 4.00 hrs; value ranges from 0.23-0.24 (ID.kg/g); type: ADME, organism-based; in short: as §1
Rattus norvegicus [14] = assay: The biodistribution of the [125I]-labeled compound in rats after intravenous injection was evaluated in brain at 4.00 hrs; value ranges from 0.11-0.13 (ID.kg/g); type: ADME, organism-based; in short: as §1
Rattus norvegicus [15] = assay: The biodistribution of the [125I]-labeled compound in rats after intravenous injection was evaluated in adrenal at 1.00 hrs; value ranges from 0.61-1.12 (ID.kg/g); type: ADME, organism-based; in short: as §1
Rattus norvegicus [16] = assay: The biodistribution of the [125I]-labeled compound in rats after intravenous injection was evaluated in muscle at 1.00 hrs (ID.kg/g); type: ADME, organism-based, Muscle tissue
In short: (§3)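 Male Sprague-Dawley rats (250–300 g) under ether anesthesia given iv 0.1 mL saline containing 10–15 μCi of NCA ¹²⁵I-labeled agent (chloramine-T iodination, HPLC-purified). Groups of 3 killed at 0.25, 1 and 4 h. Blood and tissues excised, weighed and γ-counted. Values are mean (range) of % injected dose × body mass (kg) per gram of tissue.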

Rattus norvegicus [17] = assay: The biodistribution of the [125I]-labeled compound in rats after intravenous injection was evaluated in thyroid at 4.00 hrs; value ranges from 2.51-3.60 (ID.kg/g); type: ADME, organism-based, Thyroid gland
Rattus norvegicus [18] = assay: The biodistribution of the [125I]-labeled compound in rats after intravenous injection was evaluated in lung at 4.00 hrs; value ranges from 0.35-0.36 (ID.kg/g); type: ADME, organism-based; in short: as §1
Rattus norvegicus [19] = assay: The biodistribution of the [125I]-labeled compound in rats after intravenous injection was evaluated in liver at 4.00 hrs; value ranges from 0.19-0.22 (ID.kg/g); type: ADME, organism-based; in short: as §1
Rattus norvegicus [20] = assay: The biodistribution of the [125I]-labeled compound in rats after intravenous injection was evaluated in brain at 1.00 hrs; value ranges from 0.21-0.27 (ID.kg/g); type: ADME, organism-based; in short: as §1
Rattus norvegicus [21] = assay: The biodistribution of the [125I]-labeled compound in rats after intravenous injection was evaluated in brain at 0.25 hrs; value ranges from 0.25-0.30 (ID.kg/g); type: ADME, organism-based; in short: as §1
Rattus norvegicus [22] = assay: The biodistribution of the [125I]-labeled compound in rats after intravenous injection was evaluated in thyroid at 1.00 hrs; value ranges from 2.47-2.81 (ID.kg/g); type: ADME, organism-based, Thyroid gland
Rattus norvegicus [23] = assay: The biodistribution of the [125I]-labeled compound in rats after intravenous injection was evaluated in lung at 0.25 hrs; value ranges from 1.14-1.30 (ID.kg/g); type: ADME, organism-based; in short: as §1
Rattus norvegicus [24] = assay: The biodistribution of the [125I]-labeled compound in rats after intravenous injection was evaluated in muscle at 4.00 hrs (ID.kg/g); type: ADME, organism-based, Muscle tissue; in short: as §3
Rattus norvegicus [25] = assay: The biodistribution of the [125I]-labeled compound in rats after intravenous injection was evaluated in fat at 0.25 hr (ID. kg/g); type: ADME, organism-based, Adipose tissue; in short: as §2
Rattus norvegicus [26] = assay: The biodistribution of the [125I]-labeled compound in rats after intravenous injection was evaluated in muscle at 0.25 hrs (ID.kg/g); type: ADME, organism-based, Muscle tissue; in short: as §3
Rattus norvegicus [27] = assay: The biodistribution of the [125I]-labeled compound in rats after intravenous injection was evaluated in fat at 4.00 hrs (ID.kg/g); type: ADME, organism-based, Adipose tissue; in short: as §2
Rattus norvegicus [28] = assay: The biodistribution of the [125I]-labeled compound in rats after intravenous injection was evaluated in kidney at 1.00 hrs; value ranges from 0.43-0.47 (ID.kg/g); type: ADME, organism-based; in short: as §1
Rattus norvegicus [29] = assay: The biodistribution of the [125I]-labeled compound in rats after intravenous injection was evaluated in thyroid at 0.25 hrs; value ranges from 2.05-2.47 (ID.kg/g); type: ADME, organism-based, Thyroid gland
Rattus norvegicus [30] = assay: The biodistribution of the [125I]-labeled compound in rats after intravenous injection was evaluated in adrenal at 0.25 hrs; value ranges from 0.97-1.66 (ID.kg/g); type: ADME, organism-based; in short: as §1

Ic1ccc(N2CCN(C3CCCCC3)CC2)cc1
Biodistribution (Rattus norvegicus [1]): 0.08%
Biodistribution (Rattus norvegicus [2]): 0.61%
Biodistribution (Rattus norvegicus [3]): 0.01 % ID·kg/g
Biodistribution (Rattus norvegicus [4]): 0.01 % ID·kg/g
Biodistribution (Rattus norvegicus [5]): 0.01 % ID·kg/g
Biodistribution (Rattus norvegicus [6]): 0.39%
Biodistribution (Rattus norvegicus [7]): 0.45%
Biodistribution (Rattus norvegicus [8]): 0.01 % ID·kg/g
Biodistribution (Rattus norvegicus [9]): 0.96%
Biodistribution (Rattus norvegicus [10]): 0.21%
Biodistribution (Rattus norvegicus [11]): 0.28%
Biodistribution (Rattus norvegicus [12]): 0.36%
Biodistribution (Rattus norvegicus [13]): 0.24%
Biodistribution (Rattus norvegicus [14]): 0.13%
Biodistribution (Rattus norvegicus [15]): 1.12%
Biodistribution (Rattus norvegicus [16]): 0.03 %ID·kg/g
Biodistribution (Rattus norvegicus [17]): 3.6%
Biodistribution (Rattus norvegicus [18]): 0.36%
Biodistribution (Rattus norvegicus [19]): 0.22%
Biodistribution (Rattus norvegicus [20]): 0.27%
Biodistribution (Rattus norvegicus [21]): 0.3%
Biodistribution (Rattus norvegicus [22]): 2.81%
Biodistribution (Rattus norvegicus [23]): 1.3%
Biodistribution (Rattus norvegicus [24]): 0.01 %ID·kg/g
Biodistribution (Rattus norvegicus [25]): 0.01 % ID·kg/g
Biodistribution (Rattus norvegicus [26]): 0.03 % ID·kg/g
Biodistribution (Rattus norvegicus [27]): 0.01%
Biodistribution (Rattus norvegicus [28]): 0.47%
Biodistribution (Rattus norvegicus [29]): 2.47%
Biodistribution (Rattus norvegicus [30]): 1.66%
